Read-outs that look alike come from different tables or passages of the source. A value given as a limit tells only on which side of the number the result lay.

Data on four molecules can be found in article PMC11059122 (iScience, 2024).

Data set [1] has as its target recombinant human USP7 (Homo sapiens, UniProt Q93009). As to the kind of experiment: In vitro USP7 activity assay. In kind it is biochemical. A digest of the protocol:
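Test compound, 4-fold 10-point series from 2.5 µM top, pre-incubated 30 min at room temperature with 167 pM Sf21-baculovirus-expressed human USP7 in 20 mM HEPES pH 7.3, 150 mM NaCl, 1 mM TCEP, 125 µg/mL BSA, 0.4% DMSO. Ubiquitin-rhodamine added to 160 nM final; reaction 90 min at room temperature, acetic acid stop. Fluorescence 485/520 nm. % inhibition vs DMSO and no-enzyme controls; IC50 from curve fit; triplicate.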

In data set [2] the test system is p53 levels in MM.1S cells. The data set is described as follows: Meso Scale Discovery total p53 assay in MM.1S cells. In kind it is cell-based. Particulars: Homo sapiens, MM1.S, 4 h, read-out: MM.1S p53 EC50. A digest of the protocol:
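MM.1S cells plated at 1×10⁶/well overnight, then exposed 4 h to test compound, 4-fold 9-point series spanning 20 µM to 0.0003 µM, or DMSO (0.1% final). Total p53 in whole-cell lysate measured by Meso Scale Discovery immunoassay kit. p53 signal plotted against concentration and fitted for EC50.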

The subject of data set [3] is MM.1S cells. The data set is described as follows: MM.1S cell viability. In kind it is cell-based, human.
The test system of data set [4] is RKO cells. The data set is described as follows: RKO cell viability. In kind it is cell-based. Particulars: Homo sapiens, 72 h, read-out: RKO IC50.
The test system of data set [5] is RKO-E6 cells. The data set is described as follows: RKO-E6 cell viability. It is filed as cell-based, human.
Data set [6] deals with 44 DUBs (DUBprofiler panel). As to the kind of experiment: DUB selectivity profiling. In kind it is biochemical. The conditions noted are these: 10 μM compound.
Data set [7] concerns p53 in MM.1S cells. The data set is described as follows: Time course of p53 levels in MM.1S cells. In kind it is cell-based, human. Particulars: for maximum increase of p53 above DMSO-treated cells: time course 2-24 h. The method, boiled down:
(§1)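 MM.1S cells (RPMI 1640, 10% FBS, 1% L-glutamine) treated with test compound and sampled over a time course. Lysis in RIPA 30 min at 4°C, centrifugal clarification, BCA normalisation, reducing SDS-PAGE and immunoblot for p53 and p21. Chemiluminescent detection, densitometric band quantification; signal relative to DMSO-treated cells, mean ± standard deviation.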

For data set [8], the system named is p21 in MM.1S cells. The data set is described as follows: Time course of p21 levels in MM.1S cells. In kind it is cell-based, human. The conditions noted are these: time course 2-24 h. A digest of the protocol:
as §1

In data set [9] the test system is MRC5 cells. The data set is described as follows: MRC5 live-cell imaging. It is filed as cell-based, human. The conditions noted are these: 1 μM. A digest of the protocol: (§2)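 IncuCyte S3 real-time growth, 4× objective: MRC5 (EMEM + 10% FBS, 4,000 cells/well) or MM.1S (RPMI 1640 + 10% FBS, 24,000 cells/well) seeded overnight, then exposed to test compound, idasanutlin or DMSO. Images every 6 h for 120 h from treatment start; growth expressed as phase object confluence.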

Data set [10] relates to MM.1S cells. As to the kind of experiment: MM.1S live-cell imaging. It is filed as cell-based, human. The conditions noted are these: 1 μM, 5 days. A digest of the protocol: as §2
The test system of data set [11] is p53 WT cell lines. The data set is described as follows: Cellular viability assays of p53 WT cell lines. It is filed as cell-based. The conditions noted are these: read-out: IC50 in cellular viability assays of p53 WT cell lines.
The test system of data set [12] is MM.1S tumors. As to the kind of experiment: MM.1S cell-line-derived xenograft mouse model. In kind it is in vivo. A digest of the protocol:
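Female CB-17 SCID mice (6-9 wk, 18-23 g) implanted s.c. in right flank with 5×10⁶ MM.1S cells in PBS/Matrigel 50/50. Randomised at mean tumour ~105 mm³; test compound by oral gavage; tumour and body weight measured twice weekly. Final-day urine at three intervals, diluted 1:50, mouse MIC-1 ELISA (OD450 minus OD570, standard curve). Tumours harvested 2 h post last dose, RIPA-homogenised, p53/p21 Western blot.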

Data set [13] deals with MV4-11 tumors. As to the kind of experiment: MV4-11 cell-line-derived xenograft mouse model. It is filed as in vivo. The conditions noted are these: for tumor growth inhibition: MV4-11 tumors, oral, 24 days. A digest of the protocol:
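Female CB-17 SCID mice (6-9 wk, 18-23 g) implanted s.c. in right flank with 10×10⁶ MV4-11 cells in PBS/Matrigel 50/50. Oral gavage dosing; tumour and body weight twice weekly. Final-day urine collected at three intervals, diluted 1:50, mouse MIC-1 ELISA (OD450 minus OD570, standard curve). Tumours removed 4 h after last dose, RIPA-homogenised, p53 and p21 by Western blot.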

For data set [14], the system named is p53 WT cell lines. Particulars: read-out: IC50 in cellular viability assays of p53 WT cell lines; cited from earlier work.
Data set [15] deals with MCL1 in OCI-AML3 cells. The data set is described as follows: MCL1 levels in OCI-AML3 cells. In kind it is cell-based, human. Particulars: OCI-AML3, 1 μM each, 4 h, Western blot. A digest of the protocol:
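OCI-AML-3 cells (RPMI 1640 + 20% FBS) exposed to test compound, venetoclax, or both co-dosed; sampled 4 h post treatment. RIPA lysis 30 min at 4°C, centrifugal clarification, BCA protein assay, reducing SDS-PAGE, immunoblot with extended-duration chemiluminescent substrate; bands quantified by densitometry. Mean ± standard deviation.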

[16] abbreviates: MM.1S CDX, 2 h post final dose, Western blot.
Where [17] appears, read: MV4-11 CDX, 4 h post final dose, Western blot.

recombinant human USP7, sequence (Q93009 whole entry): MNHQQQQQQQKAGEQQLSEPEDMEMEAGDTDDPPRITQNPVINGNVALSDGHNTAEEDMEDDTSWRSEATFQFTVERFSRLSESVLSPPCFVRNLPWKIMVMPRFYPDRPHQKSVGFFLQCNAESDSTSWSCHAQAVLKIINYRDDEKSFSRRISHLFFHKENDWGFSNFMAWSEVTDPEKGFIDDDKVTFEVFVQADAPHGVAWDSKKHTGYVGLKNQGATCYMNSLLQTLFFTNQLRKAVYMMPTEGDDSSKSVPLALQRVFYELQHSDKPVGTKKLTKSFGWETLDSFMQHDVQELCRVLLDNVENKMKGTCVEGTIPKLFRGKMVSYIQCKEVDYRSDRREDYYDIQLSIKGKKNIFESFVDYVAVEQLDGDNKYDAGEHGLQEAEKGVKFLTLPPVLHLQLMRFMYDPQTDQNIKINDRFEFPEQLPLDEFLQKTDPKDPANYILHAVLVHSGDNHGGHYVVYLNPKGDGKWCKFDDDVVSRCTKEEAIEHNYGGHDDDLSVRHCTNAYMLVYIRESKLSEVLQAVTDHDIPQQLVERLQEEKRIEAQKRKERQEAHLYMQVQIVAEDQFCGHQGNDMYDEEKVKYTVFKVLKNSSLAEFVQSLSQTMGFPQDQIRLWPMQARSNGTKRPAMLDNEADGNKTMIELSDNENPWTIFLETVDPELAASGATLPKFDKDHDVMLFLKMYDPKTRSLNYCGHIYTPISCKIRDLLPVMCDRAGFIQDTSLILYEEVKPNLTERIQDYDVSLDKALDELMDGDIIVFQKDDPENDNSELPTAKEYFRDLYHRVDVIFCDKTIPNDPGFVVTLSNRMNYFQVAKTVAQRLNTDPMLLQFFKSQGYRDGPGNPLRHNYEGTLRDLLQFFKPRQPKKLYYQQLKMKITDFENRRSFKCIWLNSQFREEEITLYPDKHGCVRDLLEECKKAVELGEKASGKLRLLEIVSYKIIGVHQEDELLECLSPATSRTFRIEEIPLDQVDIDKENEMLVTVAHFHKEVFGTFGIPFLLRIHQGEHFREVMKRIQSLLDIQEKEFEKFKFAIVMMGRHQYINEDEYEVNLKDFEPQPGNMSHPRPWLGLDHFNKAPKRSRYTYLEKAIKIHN

Regarding `O=C1CCC(=O)N1Cc1cc2nccc(-c3cc(Cl)cc4c3N([C@@H]3CNC5(CCC5)C3)CCC4)c2s1` [FX1-5303, (S)-1-((7-(6-chloro-1-(5-azaspiro[3.4]octan-7-yl)-1,2,3,4-tetrahydroquinolin-8-yl)thieno[3,2-b]pyridin-2-yl)methyl)pyrrolidine-2,5-dione], the IC50 in [1] is 0.29 nM; in data set [3] (Homo sapiens, MM1.S, 72 h, read-out: MM.1S viability IC50) it was 15 nM; in data set [4], 3400 nM; in [11] it was below 50 nM. The EC50 in data set [2] stood at 5.6 nM. The “shift of IC50 in RKO-E6 cells relative to the parental RKO cell line” value in [5] is recorded as “essentially unchanged”. In [6], the “inhibition in a panel of 44 DUBs” value is recorded as “only USP7 was inhibited”. For the same molecule, the “time of peak p53 levels after treatment” value in [7] was 2 to 6 h. In addition, in [7], the “p53 elevation after 24h of treatment” value is reported as “returns nearly to basal levels”. Further, the “maximum increase of p53 above DMSO-treated cells” value in [7] was “approximately 3 fold”. Further, in [8], the “maximum increase of p21 above DMSO-treated cells” value is around 6 fold. Further, the “increase in cell confluency over the 5-day time course” value in data set [9] is on record as “increased monotonically”. For the same molecule, in data set [10], the “growth of the MM.1S cancer cell line” value is recorded as “fully inhibited growth”. Moreover, the “p21 levels in tumors vs untreated mice” value in data set [12] (setting [16]) and in [13] (setting [17]) was “significantly higher” each time. For the same molecule, the “p53 levels in tumors” value in [12] (setting [16]) and in data set [13] (setting [17]) was “elevated” each time. The MIC-1 in urine entry in data set [12] (MM.1S CDX, day 24, three time periods, ELISA) is “elevated levels”; in data set [13] (MV4-11 CDX, day 24, three time periods, ELISA) it was “elevated levels”. In [12] (MM.1S and MV4-11 CDX mouse models, oral dosing), the tolerability result is on record as “generally well-tolerated”. Besides, the tumor growth inhibition in [12] (MM.1S tumors, 30 mg/kg twice daily, oral, 24 days) is 95%; in data set [13] (30 mg/kg twice daily) it was 68%; in [13] (40 mg/kg twice daily), 72%.

For `COc1cc(C(=O)O)ccc1NC(=O)[C@@H]1N[C@@H](CC(C)(C)C)[C@](C#N)(c2ccc(Cl)cc2F)[C@H]1c1cccc(Cl)c1F` [Idasanutlin, reference compound], the “inhibition of MM1.S cell viability compared with FX1-5303” value in [3] (three days, CTG) was “equipotently”. In addition, in [4], the IC50 came to 170 nM. In addition, the “shift of IC50 in RKO-E6 cells relative to the parental RKO cell line” value in [5] is “over 50 fold”. For the same molecule, in data set [7], the “p53 elevation after 24h of treatment” value is on record as “approximately 14 fold” and the “maximum increase of p53 above DMSO-treated cells” value is reported as “approximately 20 fold”. Further, in data set [8], the “maximum increase of p21 above DMSO-treated cells” value is around 80 fold. For the same molecule, the “increase in cell confluency over the 5-day time course” value in [9] was “less than 10%”. Also, the “growth of the MM.1S cancer cell line” value in data set [10] was “fully inhibited growth”.

Regarding `CC(=O)c1cc([N+](=O)[O-])c(Sc2ccc(F)cc2F)s1` [P22077], the IC50 in [14] was above 1000 nM.

As for `CC1(C)CCC(CN2CCN(c3ccc(C(=O)NS(=O)(=O)c4ccc(NCC5CCOCC5)c([N+](=O)[O-])c4)c(Oc4cnc5[nH]ccc5c4)c3)CC2)=C(c2ccc(Cl)cc2)C1` [Venetoclax], the “effect on MCL1 levels” value in data set [15] is recorded as “increase in MCL1 levels”.

The IC50 is the midpoint of a concentration-inhibition curve. In general, EC50 refers to the concentration at which the effect is half-maximal.
